A short description of data set [1]: Clearance in Sprague-Dawley rat at 10 mg/kg, iv. Format: ADME, organism-based. More on the design: dose 10 mg/kg, route intravenous. Conditions: in vivo. The method in brief:
(§1)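 Rats fasted 12 h, then dosed orally by gavage or by bolus tail-vein injection at 2 ml/kg. Compound given as a 5 mg/ml solution in N-methyl-2-pyrrolidone/Tween 80/water (1:2:7). Samples taken at various times (n = 5) and stored at −70 °C. Plasma deproteinized with acetonitrile containing carbamazepine internal standard, then quantified by LC-MS/MS.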

For data set [2], the target named is D(3) dopamine receptor (Homo sapiens, UniProt P35462). The experiment in a line: Displacement of [3H]-methylspiperone from dopamine D3 receptor (unknown origin) after 30 mins. The method in brief: (§2)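 Receptor membranes incubated at 27 °C, 60 min for D2L and 30 min for D3, with [3H]methylspiperone (0.2 nM for D2L, 0.25 nM for D3) and test compound at a range of concentrations. Buffer was 50 mM Tris-HCl pH 7.4, 10 mM MgCl2, 1 mM EDTA, 120 mM NaCl. Nonspecific binding defined with haloperidol (D2) or GR103691 (D3). IC50 obtained by nonlinear regression.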
Sequence of D(3) dopamine receptor (P35462 whole entry): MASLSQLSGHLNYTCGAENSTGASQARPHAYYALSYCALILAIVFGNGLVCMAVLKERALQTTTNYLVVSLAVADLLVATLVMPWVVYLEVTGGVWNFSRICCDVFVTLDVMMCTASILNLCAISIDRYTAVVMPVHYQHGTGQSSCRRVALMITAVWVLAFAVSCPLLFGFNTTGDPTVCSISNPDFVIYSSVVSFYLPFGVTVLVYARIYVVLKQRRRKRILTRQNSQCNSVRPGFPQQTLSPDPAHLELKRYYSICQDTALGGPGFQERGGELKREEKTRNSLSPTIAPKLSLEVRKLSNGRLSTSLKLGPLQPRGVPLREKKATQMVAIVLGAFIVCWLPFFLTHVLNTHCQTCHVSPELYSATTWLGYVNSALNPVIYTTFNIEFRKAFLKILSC

Data set [3] has as its system Mus musculus. The data set can be described thus: Antiobesity activity in B6.V/J ob/ob mouse assessed as inhibition of food intake at 25 mg/kg, ip measured up to 12 hrs relative to vehicle-treated control. Format: functional. Conditions: route intraperitoneal. The method in brief:
(§3)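 Male mice were acclimated 1 week at 23 ± 3 °C and 50 ± 20% humidity, then fasted 24 h. They were dosed once intraperitoneally with vehicle or compound: 50 mg/kg in C57BL/6, or 12.5, 25 or 50 mg/kg in B6.V-Lep^ob/J. Food intake was measured at 2, 6 and 12 h versus vehicle control.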

The target of data set [4] is D(2) dopamine receptor (Homo sapiens, UniProt P14416). The experiment in a line: Displacement of [3H]-methylspiperone from dopamine D2L receptor (unknown origin) after 60 mins. The method in brief: as §2
Sequence of D(2) dopamine receptor (P14416 whole entry): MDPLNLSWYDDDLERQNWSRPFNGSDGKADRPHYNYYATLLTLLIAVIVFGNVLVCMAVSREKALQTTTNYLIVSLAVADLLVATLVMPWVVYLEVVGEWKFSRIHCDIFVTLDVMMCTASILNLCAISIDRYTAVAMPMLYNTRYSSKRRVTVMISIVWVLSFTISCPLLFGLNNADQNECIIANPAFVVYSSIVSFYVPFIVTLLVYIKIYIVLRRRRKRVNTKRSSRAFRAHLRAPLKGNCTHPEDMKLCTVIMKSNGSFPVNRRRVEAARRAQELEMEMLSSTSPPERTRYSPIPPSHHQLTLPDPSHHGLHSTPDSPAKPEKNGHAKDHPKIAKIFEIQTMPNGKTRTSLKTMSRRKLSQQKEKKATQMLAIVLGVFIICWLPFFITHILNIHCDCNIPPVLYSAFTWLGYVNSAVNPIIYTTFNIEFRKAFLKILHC
(Displacement assays read how much labelled ligand stays bound in the presence of the test substance.)

Data set [5] can be described thus: Plasma concentration in Sprague-Dawley rat at 10 mg/kg, po measured at 2 hrs. Format: ADME, organism-based. More on the design: dose 10 mg/kg, route oral. The method in brief:
as §1

Data set [6] relates to Mus musculus. The experiment in a line: Antiobesity activity in C57BL/6 mouse assessed as inhibition of body weight gain at 50 mg/kg, ip measured after 2 to 12 hrs relative to vehicle-treated control. Format: functional. The note with it: C57BL/6, ip, route intraperitoneal.
Data set [7] concerns Mus musculus. The data set can be described thus: Antiobesity activity in B6.V/J ob/ob mouse assessed as change in heart weight at 5 mg/kg, po bid measured after 14 days (reference value: 0.150 +/- 0.003 g). Format: functional.
For data set [8], the system named is Mus musculus. The experiment in a line: Antiobesity activity in B6.V/J ob/ob mouse assessed as change in thymus weight at 5 mg/kg, po bid measured after 14 days (reference value: 0.029 +/- 0.006 g). Format: functional.
Data set [9] is described as follows: Terminal half life in Sprague-Dawley rat at 10 mg/kg, po. Format: ADME, organism-based. More on the design: dose 10 mg/kg, route oral. The note with it: in vivo, read-out: beta t1/2. Put shortly: as §1
The test system of data set [10] is Mus musculus. The experiment in a line: Antiobesity activity in B6.V/J ob/ob mouse assessed as […] at 25 mg/kg, ip measured after 12 hrs relative to vehicle-treated control. Conditions: route intraperitoneal. Format: functional.
Data set [11] addresses T1, 5-hydroxytryptamine receptor 1A (Homo sapiens, UniProt P08908).
T1 sequence (P08908 whole entry): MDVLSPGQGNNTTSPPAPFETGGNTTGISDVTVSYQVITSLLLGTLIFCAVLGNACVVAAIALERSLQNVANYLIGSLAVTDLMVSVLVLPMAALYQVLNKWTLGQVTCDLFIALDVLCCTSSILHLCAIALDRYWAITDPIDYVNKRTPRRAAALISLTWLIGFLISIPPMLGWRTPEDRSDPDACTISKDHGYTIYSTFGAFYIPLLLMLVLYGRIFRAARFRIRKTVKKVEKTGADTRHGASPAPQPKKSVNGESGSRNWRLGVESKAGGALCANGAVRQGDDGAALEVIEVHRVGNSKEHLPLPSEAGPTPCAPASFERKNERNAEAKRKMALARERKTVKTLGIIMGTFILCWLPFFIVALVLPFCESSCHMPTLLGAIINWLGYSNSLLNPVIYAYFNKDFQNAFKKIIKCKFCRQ
The experiment in a line: Displacement from [3H]8-OH-DPAT from human recombinant 5HT-1A receptor expressed in HEK293 cells after 120 mins. Format: cell-based. The method in brief:
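Membranes from HEK293-EBNA cells stably expressing recombinant human 5-HT1A. Incubated with 2 nM [3H]8-OH-DPAT and test compound at a range of concentrations in 50 mM Tris-HCl pH 7.4 with 5 mM MgSO4.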

In data set [12] the test system is Mus musculus. The experiment in a line: Antiobesity activity in B6.V/J ob/ob mouse assessed as inhibition of body weight gain at 25 mg/kg, po bid measured after 14 days relative to vehicle-treated control. Conditions: 336 h. Format: functional.
In data set [13] the test system is Mus musculus. The data set can be described thus: Antiobesity activity in B6.V/J ob/ob mouse assessed as change in lung weight at 25 mg/kg, po bid measured after 14 days (reference value: 0.143 +/- 0.013 g). Format: functional.
The species entered for data set [14] is Homo sapiens. The data set can be described thus: Selectivity ratio of IC50 for human recombinant 5HT-2B receptor to IC50 for human recombinant 5HT-2A receptor.
Data set [15] has as its target T2, Alpha-2A adrenergic receptor (Homo sapiens, UniProt P08913).
T2 sequence (P08913 whole entry): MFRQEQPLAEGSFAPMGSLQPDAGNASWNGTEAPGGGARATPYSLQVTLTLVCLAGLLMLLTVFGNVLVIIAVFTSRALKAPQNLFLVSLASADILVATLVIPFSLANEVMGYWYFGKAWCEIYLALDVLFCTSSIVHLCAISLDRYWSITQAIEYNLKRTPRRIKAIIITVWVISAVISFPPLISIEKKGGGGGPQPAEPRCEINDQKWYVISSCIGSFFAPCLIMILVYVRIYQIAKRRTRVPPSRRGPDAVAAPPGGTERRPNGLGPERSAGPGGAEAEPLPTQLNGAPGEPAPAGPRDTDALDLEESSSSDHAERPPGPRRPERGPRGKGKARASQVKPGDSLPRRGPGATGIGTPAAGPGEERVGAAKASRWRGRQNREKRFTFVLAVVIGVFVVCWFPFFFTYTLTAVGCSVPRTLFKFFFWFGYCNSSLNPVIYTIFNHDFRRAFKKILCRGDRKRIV
The data set can be described thus: Binding affinity to adrenergic alpha2A receptor (unknown origin).

The nature of data set [16]: Apparent volume of distribution at steady state in Sprague-Dawley rat at 10 mg/kg, iv. Format: ADME, organism-based. More on the design: dose 10 mg/kg, route intravenous. Conditions: in vivo, read-out: Vdss(app). Put shortly:
as §1

Data set [17] is described as follows: Drug excretion in Sprague-Dawley rat at 10 mg/kg, iv. Format: ADME, organism-based. More on the design: dose 10 mg/kg, route intravenous. The note with it: in vivo, read-out: Ae. The method in brief: as §1
The test system of data set [18] is Mus musculus. The data set can be described thus: Antiobesity activity in C57BL/6 mouse assessed as inhibition of body weight gain at 50 mg/kg, po qd measured after 14 days relative to vehicle-treated control. Format: functional. The note with it: C57BL/6, 336 h.
Data set [19] relates to Mus musculus. The experiment in a line: Antiobesity activity in B6.V/J ob/ob mouse assessed as inhibition of food intake at 50 mg/kg, ip measured up to 12 hrs relative to vehicle-treated control. The note with it: route intraperitoneal. Format: functional. The method in brief: as §3
A short description of data set [20]: Terminal half life in Sprague-Dawley rat at 10 mg/kg, iv. Conditions: in vivo, read-out: beta t1/2. Format: ADME, organism-based. More on the design: dose 10 mg/kg, route intravenous. Put shortly:
as §1

Data set [21] is described as follows: Plasma concentration in Sprague-Dawley rat at 10 mg/kg, po measured at 8 hrs. Format: ADME, organism-based. More on the design: dose 10 mg/kg, route oral. Put shortly: as §1
The test system of data set [22] is Mus musculus. The data set can be described thus: Antiobesity activity in B6.V/J ob/ob mouse assessed as change in liver weight at 5 mg/kg, po bid measured after 14 days (reference value: 3.396 +/- 0.162 g). Format: functional.

In general, clearance refers to the volume of plasma or blood freed of the substance per unit of time. Low values mean a low capacity for elimination, high ones a high capacity for elimination. The IC50 is the point on the concentration scale where inhibition reaches its midpoint. One may read the inhibition in vivo as the change of the read-out against control, counted positive when it falls. As to `Cl.Clc1cccc(Nc2nc(Cc3ccccc3)nc3c2CCNCC3)c1`, the clearance in data set [1] was 97.2 mL/min/kg. The IC50 is 807 nM in data set [2], 85.8 nM in [4], 1060 nM in data set [11] and above 10000 nM in data set [15]. Moreover, the results for the inhibition in vivo at 25 mg/kg in data set [3], in [10] and in data set [12] were 77.8%, 51.1% and 32.7%, respectively. The molecule also gave a concentration at 2 h in [5] of 50 ng/mL. The inhibition in vivo at 50 mg/kg in data set [6] came out at 84.8%; in data set [18], 18.8%; in data set [19], 93.3%. For the same molecule, the Activity in [7] came to 0.163 g; in data set [8] it was 0.033 g; in [13] it was 0.154 g; in [22], 3.394 g. Also, the results for the half-life in [9] and in [20] were 12.7 h and 2.25 h, respectively. In addition, in data set [14], the Ratio IC50 was 4.2. For the same molecule, the Vd in data set [16] worked out at 17 L/kg. Further, the dose excreted in data set [17] came out at 0.03%. In [21], this molecule gave a concentration at 8 h of 30 ng/mL.

These data come from ChEMBL document CHEMBL2390866, “Novel pyrimidoazepine analogs as serotonin 5-HT(2A) and 5-HT(2C) receptor ligands for the treatment of obesity” (Eur J Med Chem, 2013).
